# ChEMBL document CHEMBL3286372, “Design, synthesis and structure-activity relationship of novel semi-synthetic flavonoids as antiproliferative agents” (2014)
# Assays:
# Type in all cases: functional
# MDA-MB-435 = assay: Growth inhibition of human MDA-MB-435 cells at 10 uM after 48 hrs by sulforhodamine B assay relative to control; conditions: MDA-MB-435, 48 h, read-out: GI
# Summary of the method: (§1)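 NCI-60 primary screen at a single dose of 10 µM with 48 h continuous exposure. Growth or viability read by sulforhodamine B protein staining and expressed as percent growth inhibition versus untreated cells.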
# [1] = Growth inhibition of human HOP92 cells at 10 uM after 48 hrs by sulforhodamine B assay relative to control; conditions: HOP-92, 48 h, read-out: GI; summary of the method: as §1
# HCT-116 = assay: Growth inhibition of human HCT116 cells at 10 uM after 48 hrs by sulforhodamine B assay relative to control; conditions: HCT-116, 48 h, read-out: GI; summary of the method: as §1
# MCF7 = assay: Growth inhibition of human MCF7 cells at 10 uM after 48 hrs by sulforhodamine B assay relative to control; conditions: MCF7, 48 h, read-out: GI; summary of the method: as §1
# HL-60(TB) = assay: Growth inhibition of human HL-60(TB) cells at 10 uM after 48 hrs by sulforhodamine B assay relative to control; conditions: HL-60, 48 h, read-out: GI
# Summary of the method: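 Single-dose primary screen at 10 µM across the NCI 60 panel, 48 h continuous exposure. Growth estimated by sulforhodamine B protein staining and reported as percentage growth inhibition relative to untreated control.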
# PC-3 = assay: Growth inhibition of human PC3 cells at 10 uM after 48 hrs by sulforhodamine B assay relative to control; conditions: PC-3, 48 h, read-out: GI
# Summary of the method: (§2)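 NCI-60 primary screen at a single 10 µM dose. Continuous 48 h exposure, with growth or viability estimated by sulforhodamine B protein staining. Reported as percent growth inhibition of treated cells relative to untreated growth.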
# SW-620 = assay: Growth inhibition of human SW620 cells at 10 uM after 48 hrs by sulforhodamine B assay relative to control; conditions: SW-620, 48 h, read-out: GI; summary of the method: as §2
# U-251 = assay: Growth inhibition of human U251 cells at 10 uM after 48 hrs by sulforhodamine B assay relative to control; conditions: U-251, 48 h, read-out: GI
# Summary of the method: (§3)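 NCI-60 primary single-dose screen at 10 µM with continuous 48 h exposure. Cell viability/growth read by sulforhodamine B protein staining. Reported as percent growth inhibition relative to untreated cells.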
# [2] = Growth inhibition of human UO31 cells at 10 uM after 48 hrs by sulforhodamine B assay relative to control; conditions: UO-31, 48 h, read-out: GI; summary of the method: as §3
# IGROV-1 = assay: Growth inhibition of human IGROV1 cells at 10 uM after 48 hrs by sulforhodamine B assay relative to control; conditions: IGROV-1, 48 h, read-out: GI; summary of the method: as §1
# K562 = assay: Growth inhibition of human K562 cells at 10 uM after 48 hrs by sulforhodamine B assay relative to control; conditions: K562, 48 h, read-out: GI; summary of the method: as §1
# T47D = assay: Growth inhibition of human T47D cells at 10 uM after 48 hrs by sulforhodamine B assay relative to control; conditions: read-out: GI; summary of the method: as §2
# NCI-H522 = assay: Growth inhibition of human NCI-H522 cells at 10 uM after 48 hrs by sulforhodamine B assay relative to control; conditions: NCI-H522, 48 h, read-out: GI; summary of the method: as §2
# [3] = Growth inhibition of human OVCAR3 cells at 10 uM after 48 hrs by sulforhodamine B assay relative to control; conditions: OVCAR-3, 48 h, read-out: GI; summary of the method: as §2
# RPMI-8226 = assay: Growth inhibition of human RPMI8226 cells at 10 uM after 48 hrs by sulforhodamine B assay relative to control; conditions: RPMI-8226, 48 h, read-out: GI; summary of the method: as §2
# NCI-H460 = assay: Growth inhibition of human NCI-H460 cells at 10 uM after 48 hrs by sulforhodamine B assay relative to control; conditions: NCI-H460, 48 h, read-out: GI; summary of the method: as §2
# [4] = Growth inhibition of human OVCAR8 cells at 10 uM after 48 hrs by sulforhodamine B assay relative to control; conditions: OVCAR-8, 48 h, read-out: GI; summary of the method: as §2
# 786-0 = assay: Growth inhibition of human 786-0 cells at 10 uM after 48 hrs by sulforhodamine B assay relative to control; conditions: 786-0, 48 h, read-out: GI; summary of the method: as §1
# SK-MEL-2 = assay: Growth inhibition of human SK-MEL-2 cells at 10 uM after 48 hrs by sulforhodamine B assay relative to control; conditions: SK-MEL-2, 48 h, read-out: GI; summary of the method: as §2
# TK-10 = assay: Growth inhibition of human TK10 cells at 10 uM after 48 hrs by sulforhodamine B assay relative to control; conditions: TK-10, 48 h, read-out: GI; summary of the method: as §3
# [5] = Growth inhibition of human NCI-ADR-RES cells at 10 uM after 48 hrs by sulforhodamine B assay relative to control; conditions: read-out: GI; summary of the method: as §2
# MDA-MB-468 = assay: Growth inhibition of human MDA-MB-468 cells at 10 uM after 48 hrs by sulforhodamine B assay relative to control; conditions: MDA-MB-468, 48 h, read-out: GI; summary of the method: as §2
# NCI-H23 = assay: Growth inhibition of human NCI-H23 cells at 10 uM after 48 hrs by sulforhodamine B assay relative to control; conditions: NCI-H23, 48 h, read-out: GI; summary of the method: as §2
# [6] = Growth inhibition of human LOXIMVI cells at 10 uM after 48 hrs by sulforhodamine B assay relative to control; conditions: LOX IMVI, read-out: GI; summary of the method: as §1
# [7] = Growth inhibition of human MOLT4 cells at 10 uM after 48 hrs by sulforhodamine B assay relative to control; conditions: MOLT-4, 48 h, read-out: GI; summary of the method: as §2
# SK-MEL-5 = assay: Growth inhibition of human SK-MEL-5 cells at 10 uM after 48 hrs by sulforhodamine B assay relative to control; conditions: SK-MEL-5, 48 h, read-out: GI; summary of the method: as §2
# CCRF-CEM = assay: Growth inhibition of human CCRF-CEM cells at 10 uM after 48 hrs by sulforhodamine B assay relative to control; conditions: read-out: GI; summary of the method: as §1
# SR = assay: Growth inhibition of human SR cells at 10 uM after 48 hrs by sulforhodamine B assay relative to control; conditions: read-out: GI; summary of the method: as §2
# [8] = Growth inhibition of human SF539 cells at 10 uM after 48 hrs by sulforhodamine B assay relative to control; conditions: SF-539, 48 h, read-out: GI; summary of the method: as §2
# CAKI-1 = assay: Growth inhibition of human CAKI-1 cells at 10 uM after 48 hrs by sulforhodamine B assay relative to control; conditions: CAKI-1, 48 h, read-out: GI; summary of the method: as §1
# [9] = Growth inhibition of human OVCAR4 cells at 10 uM after 48 hrs by sulforhodamine B assay relative to control; conditions: OVCAR-4, 48 h, read-out: GI; summary of the method: as §2
# [10] = Growth inhibition of human SF295 cells at 10 uM after 48 hrs by sulforhodamine B assay relative to control; conditions: SF-295, 48 h, read-out: GI; summary of the method: as §2
# [11] = Growth inhibition of human RXF393 cells at 10 uM after 48 hrs by sulforhodamine B assay relative to control; conditions: RXF 393, 48 h, read-out: GI; summary of the method: as §2
# HT-29 = assay: Growth inhibition of human HT-29 cells at 10 uM after 48 hrs by sulforhodamine B assay relative to control; conditions: HT-29, 48 h, read-out: GI; summary of the method: as §1
# [12] = Growth inhibition of human UACC257 cells at 10 uM after 48 hrs by sulforhodamine B assay relative to control; conditions: UACC-257, 48 h, read-out: GI; summary of the method: as §3
# Malme-3M = assay: Growth inhibition of human MALME-3M cells at 10 uM after 48 hrs by sulforhodamine B assay relative to control; conditions: read-out: GI; summary of the method: as §1
# [13] = Growth inhibition of human HCT15 cells at 10 uM after 48 hrs by sulforhodamine B assay relative to control; conditions: HCT-15, 48 h, read-out: GI; summary of the method: as §1
# [14] = Growth inhibition of human BT549 cells at 10 uM after 48 hrs by sulforhodamine B assay relative to control; conditions: BT-549, 48 h, read-out: GI; summary of the method: as §1
Compound,inhibition of growth at 10 µM (MDA-MB-435),inhibition of growth at 10 µM (HCT-116),inhibition of growth at 10 µM (MCF7),inhibition of growth at 10 µM (HL-60(TB)),inhibition of growth at 10 µM (PC-3),inhibition of growth at 10 µM (SW-620),inhibition of growth at 10 µM (U-251),inhibition of growth at 10 µM (T47D),inhibition of growth at 10 µM (NCI-H522),inhibition of growth at 10 µM [3],inhibition of growth at 10 µM (RPMI-8226),inhibition of growth at 10 µM (SK-MEL-2),inhibition of growth at 10 µM [5],inhibition of growth at 10 µM (MDA-MB-468),inhibition of growth at 10 µM [6],inhibition of growth at 10 µM [7],inhibition of growth at 10 µM (CCRF-CEM),inhibition of growth at 10 µM (SR),inhibition of growth at 10 µM (CAKI-1),inhibition of growth at 10 µM [10],further results
C=CCOc1cc2oc(-c3ccc(Cl)cc3)cc(=O)c2c(OC)c1C=O,73%,89%,85%,75%,76%,69%,68%,72%,93%,81%,96%,75%,78%,91%,99%,,,,,,inhibition of growth at 10 µM [1]: 97%; inhibition of growth at 10 µM [2]: 74%; inhibition of growth at 10 µM (IGROV-1): 62%; inhibition of growth at 10 µM (K562): 76%; inhibition of growth at 10 µM (NCI-H460): 61%; inhibition of growth at 10 µM [4]: 66%; inhibition of growth at 10 µM (786-0): 65%; inhibition of growth at 10 µM (TK-10): 73%; inhibition of growth at 10 µM (NCI-H23): 61%
COc1ccc(/C=C/c2oc3c(OC)c4occc4c(OC)c3c(=O)c2CN2CCOCC2)cc1,,,,,,,,,,,61%,,,,,66%,87%,,,,inhibition of growth at 10 µM (SK-MEL-5): 84%
COc1ccc(/C=C2\Oc3c(c(OC)c4ccoc4c3Br)C2=O)cc1,,62%,60%,,,,,,,,71%,,,,,67%,,60%,61%,,inhibition of growth at 10 µM [8]: 60%
COc1c2ccoc2c(Br)c2oc(-c3ccc(Cl)cc3)cc(=O)c12,,,,,,,,,,,,,,,,,,,,,inhibition of growth at 10 µM [9]: 72%
COc1c2c(c(Br)c3occc13)O/C(=C\c1ccc(Cl)cc1)C2=O,82%,83%,79%,74%,69%,63%,62%,60%,64%,67%,91%,84%,61%,80%,65%,85%,79%,82%,80%,67%,inhibition of growth at 10 µM [11]: 78%; inhibition of growth at 10 µM (HT-29): 63%; inhibition of growth at 10 µM [12]: 61%; inhibition of growth at 10 µM (Malme-3M): 65%
COc1ccc(-c2cc(=O)c3c(OC)c4ccoc4cc3o2)cc1,,,,,,,62%,,,,,,,,,,,,,60%,inhibition of growth at 10 µM [2]: 62%
C=CCOc1cc2oc(-c3ccc(OC)cc3)cc(=O)c2c(OC)c1C=O,,,,,,,,,,,,,,,,,,,,,inhibition of growth at 10 µM [1]: 66%
COc1c2c(c(Br)c3occc13)O/C(=C\c1ccccc1)C2=O,74%,77%,84%,64%,66%,60%,73%,,62%,86%,94%,88%,79%,93%,65%,85%,79%,79%,87%,65%,inhibition of growth at 10 µM [13]: 60%; inhibition of growth at 10 µM [8]: 75%; inhibition of growth at 10 µM (NCI-H460): 83%; inhibition of growth at 10 µM [4]: 70%; inhibition of growth at 10 µM [14]: 66%; inhibition of growth at 10 µM (SK-MEL-5): 67%; inhibition of growth at 10 µM [11]: 93%; inhibition of growth at 10 µM (HT-29): 72%; inhibition of growth at 10 µM (TK-10): 61%; inhibition of growth at 10 µM (NCI-H23): 78%
COc1ccc(/C=C/c2cc(=O)c3c(OC)c4ccoc4c(Br)c3o2)cc1,,,,,,,,,62%,,,,,,,,,,,,
COc1c(C(=O)/C=C/c2ccc(Cl)cc2)c(O)cc2occc12,,,64%,,,,,67%,,,66%,,,,,,60%,63%,,,
